Source: ChEMBL document CHEMBL3576775 (Eur J Med Chem, 2015)
Active and inactive are the calls of the source. The rule behind the calls is not given here.

Columns and labels:
Glycine max [1] = tested on: Glycine max
[2] = Inhibition of soyabean 5-LOX using arachidonic acid as substrate by microplate scanning spectrophotometer analysis; parameters: species or system Glycine max
Summary of the method: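 Soybean lipoxygenase in assay buffer was mixed with compound (DMSO solutions at 0.01 to 100 μM, 1:10 into enzyme solution). Reaction started with arachidonic acid; plate shaken 5 min, chromogen added, shaken 5 min, read at 490 nm. Blanks and positive controls included. Duplicates, deviation <5%, averaged; percent inhibition calculated from activity.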

[3] = Competitive inhibition of soyabean 5-LOX by UV-Visible spectrophotometry; parameters: species or system Glycine max
[4] = target: T1, Prostaglandin G/H synthase 2 (Homo sapiens) (UniProt P35354)
T1 sequence (whole entry): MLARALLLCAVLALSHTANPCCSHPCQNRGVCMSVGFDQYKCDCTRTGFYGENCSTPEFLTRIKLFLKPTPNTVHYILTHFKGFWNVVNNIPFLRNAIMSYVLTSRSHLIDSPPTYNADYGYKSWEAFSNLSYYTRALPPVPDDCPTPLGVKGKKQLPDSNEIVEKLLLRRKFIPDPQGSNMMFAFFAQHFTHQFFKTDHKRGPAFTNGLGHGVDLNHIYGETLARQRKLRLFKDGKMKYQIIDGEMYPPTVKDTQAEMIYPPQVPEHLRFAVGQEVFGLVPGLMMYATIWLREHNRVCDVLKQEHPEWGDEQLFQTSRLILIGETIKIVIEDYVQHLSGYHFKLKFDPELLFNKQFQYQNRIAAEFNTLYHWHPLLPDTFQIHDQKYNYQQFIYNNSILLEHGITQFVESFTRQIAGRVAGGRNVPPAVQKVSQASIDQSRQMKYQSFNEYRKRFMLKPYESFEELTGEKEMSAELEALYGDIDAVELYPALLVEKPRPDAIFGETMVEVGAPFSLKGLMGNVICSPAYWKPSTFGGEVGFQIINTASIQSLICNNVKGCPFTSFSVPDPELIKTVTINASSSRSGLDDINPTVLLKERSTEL

[5] = target: T2, Prostaglandin G/H synthase 1 (Ovis aries, UniProt P05979); test: Inhibition of ovine COX-1 assessed as PGF2alpha formation using arachidonic acid as substrate pretreated with compound for 20 mins prior to substrate addition by spectrophotometric analysis
T2 sequence (P05979 whole entry): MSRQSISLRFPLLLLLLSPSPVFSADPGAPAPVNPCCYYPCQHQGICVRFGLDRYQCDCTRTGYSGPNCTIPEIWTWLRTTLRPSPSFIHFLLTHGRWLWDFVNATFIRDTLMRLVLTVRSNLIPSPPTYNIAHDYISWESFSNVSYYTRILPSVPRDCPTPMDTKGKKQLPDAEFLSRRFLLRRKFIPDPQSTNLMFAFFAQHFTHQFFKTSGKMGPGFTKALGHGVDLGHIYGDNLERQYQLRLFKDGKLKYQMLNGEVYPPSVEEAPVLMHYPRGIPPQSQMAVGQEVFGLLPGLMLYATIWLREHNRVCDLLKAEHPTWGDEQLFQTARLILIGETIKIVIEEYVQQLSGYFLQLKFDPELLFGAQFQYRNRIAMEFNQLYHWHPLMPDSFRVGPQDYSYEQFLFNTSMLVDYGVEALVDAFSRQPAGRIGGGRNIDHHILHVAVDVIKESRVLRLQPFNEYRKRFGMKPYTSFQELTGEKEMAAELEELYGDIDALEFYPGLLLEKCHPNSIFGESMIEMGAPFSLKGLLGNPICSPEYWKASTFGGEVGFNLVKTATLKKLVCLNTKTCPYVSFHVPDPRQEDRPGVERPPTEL

[6] = target: T3, Prostaglandin G/H synthase 2 (Homo sapiens, UniProt P35354); test: Competitive inhibition of human recombinant COX-2 by UV-Visible spectrophotometry
T3 sequence (P35354 whole entry): T1 sequence (whole entry)
Summary of the method: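 Double reciprocal plot from UV-vis absorbance change at the maximum. Arachidonic acid in HEPES:DMSO (1:1) added in 5 µl increments (each giving 50 µM final) to a fixed enzyme concentration. Repeated with inhibitor at fixed 10 µM and 20 µM. Type of inhibition taken from where the extrapolated trails meet; also from IC50 versus Ki comparison.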

Mus musculus [7] = test: Acute toxicity against Swiss albino mouse assessed as lesser inflammatory cells and decreased area of necrosis in stomach at 5 to 300 mg, po measured after 14 days; format: organism-based; conditions: in vivo, 336 h
Mus musculus [8] = test: Acute toxicity against Swiss albino mouse assessed as histological changes in heart at 5 to 300 mg, po measured after 14 days; format: organism-based; conditions: in vivo, 336 h
Summary of the method: (§1)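 Oral single doses of 5 mg, 50 mg and 300 mg to mice in three groups of three. Observed continuously for 4 h for signs of toxicity, then at regular intervals over the first 24 h and once daily for 14 days. Animals sacrificed at day 14; histology of liver, kidney and heart.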

Mus musculus [9] = test: Anti-inflammatory activity against Swiss albino mouse assessed as reduction in paw thickness at 5 mg/kg, ip administered 30 mins prior to dextran injection measured after 4 hrs by vernier calliper analysis relative to control; format: functional
Summary of the method: (§2)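 Swiss albino mice, 5 per group. […] Paw thickness measured by vernier calipers at 1, 2, 3, 4, 6 and 24 h. Reduction expressed relative to control; mean ± SEM.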

Mus musculus [10] = test: Acute toxicity against Swiss albino mouse assessed as histological changes in liver at 5 to 300 mg, po measured after 14 days; format: organism-based; conditions: in vivo, 336 h
Summary of the method: as §1

Mus musculus [11] = test: Acute toxicity against Swiss albino mouse assessed as histological changes in kidney at 5 to 300 mg, po measured after 14 days; format: organism-based; conditions: in vivo, 336 h
Summary of the method: as §1

Mus musculus [12] = test: Anti-hyperalgesic activity against Swiss albino mouse assessed as reduction in paw lickings at 5 mg/kg, ip administered 30 mins prior to capsaicin injection and 30 mins after 200 ug misoprostol injection; format: functional, organism-based
Summary of the method: (§3)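 Mice (5 per group, 7 groups), all treatments i.p. Misoprostol (200 μg) or substance P (10 μg) given 30 min before test compound (5 mg Kg⁻¹); capsaicin (20 μL) injected into right hind paw plantar surface 30 min later. Controls received normal saline. Paw lickings counted over 10 min after capsaicin.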

Mus musculus [13] = test: Anti-hyperalgesic activity against Swiss albino mouse assessed as reduction in paw lickings at 5 mg/kg, ip administered 30 mins prior to capsaicin injection and 30 mins after 10 ug substance-P injection; format: functional, organism-based
Summary of the method: as §3

Glycine max [14] = test: Competitive inhibition of soyabean 5-LOX using arachidonic acid as substrate by double reciprocal plot analysis
Summary of the method: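 Arachidonic acid in HEPES:DMSO (1:1) at 2 mM, added in 5 μL increments (50 μM final each) to fixed enzyme. Change in substrate absorbance at maxima plotted double-reciprocally, without inhibitor and with 10 μM or 20 μM inhibitor; intersection of the extrapolated lines indicates inhibition type.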

Mus musculus [15] = test: Anti-hyperalgesic activity against Swiss albino mouse assessed as reduction in paw lickings at 5 mg/kg, ip administered 30 mins prior to capsaicin injection relative to control; format: functional
Mus musculus [16] = test: Anti-inflammatory activity against Swiss albino mouse assessed as reduction in paw thickness at 10 mg/kg, ip administered 30 mins prior to dextran injection measured after 4 hrs by vernier calliper analysis relative to control; format: functional
Summary of the method: as §2

Mus musculus [17] = test: Anti-hyperalgesic activity against Swiss albino mouse assessed as reduction in paw lickings at 10 mg/kg, ip administered 30 mins prior to capsaicin injection relative to control; format: functional
Summary of the method: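 Swiss albino mice, 5 per group; compound given i.p. 30 min before 20 μL capsaicin injected into plantar surface of right hind paw. […] Paw lickings and twitchings counted over 10 min after capsaicin as hyperalgesia indicator; mean ± SEM, one-way ANOVA with Tukey's test versus control.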

Row | Compound | Ka (Glycine max [1]) | IC50 [2] | Ki [3] | Ka [4] | IC50 [5] | Ki [6] | other results
1 | Cc1ccc(S(=O)(=O)n2cc(C(=O)C(=O)N[C@@H](Cc3cnc[nH]3)C(=O)O)c3ccccc32)cc1 | – | 2.8 µM | – | – | > 100 µM | – | –
2 | Cc1ccc(S(=O)(=O)n2cc(C(=O)C(=O)N[C@@H](Cc3c[nH]c4ccccc34)C(=O)NCC(=O)O)c3ccccc32)cc1 | 3.36 ×10⁶ /M | 0.002 µM | 0.042 µM | 3.29 ×10⁵ /M | 2.21 µM | 0.109 µM | Activity (Mus musculus [7]): Non-toxic; Activity (Mus musculus [8]): Non-toxic; inhibition in vivo at 5 mg/kg (Mus musculus [9]): 47%; Activity (Mus musculus [10]): Non-toxic; Activity (Mus musculus [11]): Non-toxic; inhibition (Mus musculus [12]): Active; inhibition (Mus musculus [13]): inactive; inhibition (Glycine max [14]): Active; inhibition in vivo at 5 mg/kg (Mus musculus [15]): 96%; inhibition in vivo at 10 mg/kg (Mus musculus [16]): 49%
3 | COC(=O)CC[C@@H](NC(=O)[C@@H](Cc1cnc[nH]1)NC(=O)C(=O)c1cn(S(=O)(=O)c2ccc(C)cc2)c2ccccc12)C(=O)OC | – | 3.7 µM | – | – | 20.2 µM | – | –
4 | O=C(O)Cc1ccccc1Nc1c(Cl)cccc1Cl [DICLOFENAC] | – | – | – | – | – | – | inhibition in vivo at 10 mg/kg (Mus musculus [17]): 90%; inhibition in vivo at 10 mg/kg (Mus musculus [16]): 42%
5 | COC(=O)[C@@H](Cc1c[nH]c2ccccc12)NC(=O)CNC(=O)C(=O)c1cn(S(=O)(=O)c2ccc(C)cc2)c2ccccc12 | – | 12.2 µM | – | – | 65.5 µM | – | –
6 | Cc1ccc(S(=O)(=O)n2cc(C(=O)C(=O)NCC(=O)N[C@H](Cc3c[nH]c4ccccc34)C(=O)O)c3ccccc32)cc1 | – | 15.2 µM | – | – | 98.3 µM | – | –
7 | COC(=O)CNC(=O)[C@@H](Cc1c[nH]c2ccccc12)NC(=O)C(=O)c1cn(S(=O)(=O)c2ccc(C)cc2)c2ccccc12 | – | 8.38 µM | – | – | 71.3 µM | – | –
8 | NS(=O)(=O)c1ccc(-n2nc(C(F)(F)F)cc2-c2ccc(Br)cc2)cc1 | – | – | – | – | 13 µM | – | –
9 | Cc1ccc(S(=O)(=O)n2cc(C(=O)C(=O)N[C@H](Cc3cnc[nH]3)C(=O)N[C@H](CCC(=O)O)C(=O)O)c3ccccc32)cc1 | – | 2.33 µM | – | – | 151 µM | – | –
10 | Cc1ccc(S(=O)(=O)n2cc(C(=O)C(=O)N[C@H](Cc3c[nH]c4ccccc34)C(=O)NCC(=O)O)c3ccccc32)cc1 | – | 5.61 µM | – | – | > 100 µM | – | –

Continued, in another order:

Row | Ka (Glycine max [1]) | IC50 [2] | Ki [3] | Ka [4] | IC50 [5] | Ki [6] | Compound | other results
11 | 2.08 ×10⁵ /M | 0.1 µM | 0.097 µM | 1.81 ×10² /M | 104 µM | 4.66 µM | COC(=O)CNC(=O)CNC(=O)C(=O)c1cn(S(=O)(=O)c2ccc(C)cc2)c2ccccc12 | –
12 | – | 1.6 µM | – | – | – | – | CC(C)(C)Sc1c(CC(C)(C)C(=O)O)n(Cc2ccc(Cl)cc2)c2ccc(OCc3ccc4ccccc4n3)cc12 [QUIFLAPON] | –
13 | – | 0.01 µM | – | – | 87.2 µM | – | Cc1ccc(S(=O)(=O)n2cc(C(=O)C(=O)N[C@@H](Cc3c[nH]c4ccccc34)C(=O)O)c3ccccc32)cc1 | –
14 | – | 0.0086 µM | – | – | 90.1 µM | – | Cc1ccc(S(=O)(=O)n2cc(C(=O)C(=O)NCC(=O)O)c3ccccc32)cc1 | –
15 | 7.7 ×10⁴ /M | 1 µM | 0.753 µM | 9.87 ×10³ /M | 90.9 µM | 1.34 µM | COC(=O)[C@H](Cc1c[nH]c2ccccc12)NC(=O)CNC(=O)C(=O)c1cn(S(=O)(=O)c2ccc(C)cc2)c2ccccc12 | –
16 | 3.02 ×10⁵ /M | 0.6 µM | 0.356 µM | 4.43 ×10⁴ /M | 76.5 µM | 0.983 µM | COC(=O)CC[C@H](NC(=O)[C@H](Cc1cnc[nH]1)NC(=O)C(=O)c1cn(S(=O)(=O)c2ccc(C)cc2)c2ccccc12)C(=O)OC | –
17 | 1.99 ×10⁵ /M | 0.08 µM | 0.536 µM | 7.76 ×10⁵ /M | 12.9 µM | 0.012 µM | Cc1ccc(S(=O)(=O)n2cc(C(=O)C(=O)N[C@@H](Cc3cnc[nH]3)C(=O)N[C@@H](CCC(=O)O)C(=O)O)c3ccccc32)cc1 | inhibition in vivo at 5 mg/kg (Mus musculus [9]): 45%; inhibition (Mus musculus [12]): Active; inhibition (Mus musculus [13]): inactive; inhibition (Glycine max [14]): Active; inhibition in vivo at 5 mg/kg (Mus musculus [15]): 95%; inhibition in vivo at 10 mg/kg (Mus musculus [16]): 48%
18 | 5.6 ×10⁴ /M | 0.8 µM | 0.946 µM | 7.91 ×10³ /M | 9.89 µM | 2.9 µM | COC(=O)CNC(=O)[C@H](Cc1c[nH]c2ccccc12)NC(=O)C(=O)c1cn(S(=O)(=O)c2ccc(C)cc2)c2ccccc12 | –
19 | 2.06 ×10⁶ /M | 0.004 µM | 0.064 µM | 3.25 ×10⁶ /M | 43.5 µM | 0.005 µM | Cc1ccc(S(=O)(=O)n2cc(C(=O)C(=O)NCC(=O)N[C@@H](Cc3c[nH]c4ccccc34)C(=O)O)c3ccccc32)cc1 | inhibition in vivo at 10 mg/kg (Mus musculus [17]): 96%; inhibition (Glycine max [14]): Active; inhibition in vivo at 5 mg/kg (Mus musculus [15]): 88%
20 | 2.99 ×10⁵ /M | 0.005 µM | 0.232 µM | 1.9 ×10³ /M | > 100 µM | 3.12 µM | Cc1ccc(S(=O)(=O)n2cc(C(=O)C(=O)NCC(=O)NCC(=O)O)c3ccccc32)cc1 | inhibition (Glycine max [14]): Active; inhibition in vivo at 5 mg/kg (Mus musculus [15]): 90%
